Results: ChEMBL document CHEMBL4334444, “Studies of Jatrogossone A as a Reactive Oxygen Species Inducer in Cancer Cellular Models” (J Nat Prod, 2019)
Blank lines part the entries; values can stand above or below the compound they belong to. Active and inactive are the calls of the source. The calls are words filed in the database; no cut-off is given here.

Assays:
KOPN-8 [1] = assay: Induction of apoptosis in human KOPN8 cells assessed as increase in late apoptotic cells at 10 uM after 24 hrs by Annexin V-FITC and propidium iodide staining based flow cytometry relative to control; format: functional
Summary of the method: (§1)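 KOPN-8 cells were plated at 1.00 × 10^6 per plate and held 12 h at 37 °C, then treated 24 h; positive control 2 μM staurosporine, vehicle DMSO. Cells were stained with Annexin V-FITC and PI and analysed by flow cytometry (FACSCalibur). Profiles are representative of three independent biological replicates.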

KOPN-8 [2] = assay: Induction of mitochondrial membrane potential loss in human KOPN8 cells at 1 to 3 uM after 24 to 48 hrs by TMRM staining based flow cytometric analysis; format: functional, cell-based
Summary of the method: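 TMRM flow cytometry. KOPN-8 (4 × 10^4 or 5 × 10^5 per well) or MCF-7 (2 × 10^4 or 2 × 10^5 per well) were seeded 24 h, then treated 24–48 h. FCCP 10 μM was added 10 min before staining as positive control. Cells were stained with TMRM 100 nM for 0.5 h, then PBS-washed, resuspended in PBS with 1% FBS and analysed by flow cytometry; DAPI flagged compromised cells.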

HMEC [3] = assay: Induction of ROS generation in human HMEC cells at 30 uM incubated for 1 hr by CellROX green reagent based fluorescence assay; format: cell-based
Summary of the method: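 CellROX green ROS assay: cells exposed 1 h at 37 °C (30 μM) with DMSO 0.5% (v/v) negative control, menadione 10 μM positive control, ± NAC (100 μM per figure legend). CellROX green added at 5 μM final, 30 min more; washed, fixed in 4% paraformaldehyde 15 min, fluorescence read at 485 ex/535 em. Mean and SD of at least three experiments; two-way ANOVA.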

KOPN-8 [4] = assay: Induction of apoptosis in human KOPN8 cells at 10 uM by Annexin V-FITC and propidium iodide staining based flow cytometry; format: functional, cell-based; conditions: TDE = time-dependent effect; summary of the method: as §1
SUM149PT = assay: Antiproliferative activity against human SUM149 cells assessed as reduction in cell viability at >10 uM after 48 hrs by propidium iodide staining based fluorescence assay; format: functional
Summary of the method: (§2)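 MDA-MB-231 and SUM149 seeded at 6 × 10^4 to 2 × 10^5 cells/well, cultured 24 h, then exposed for 48 h. Cells fixed in cold methanol, stained with 0.4% propidium iodide, fluorescence imaged. Viability expressed as percent surviving cells relative to vehicle wells.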

[5] = Protein binding in human plasma; format: ADME, cell-free; conditions: read-out: PPB (converted)
U2OS [6] = assay: Antiproliferative activity against human U2OS assessed as reduction in cell viability at >10 uM by CellTiter-Glo assay; format: functional, cell-based
Summary of the method: (§3)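 CellTiter-Glo luminescent viability readout. Cells kept at 37 °C under 5% CO2. HMEC primary cells grown in basal medium with growth kit; leukemia lines and murine BCR-ABL (WT, Bax/Bak DKO) cultured per earlier description. Positive controls: staurosporine 25 μM, gambogic acid 10 μM, a toxic quinoline. At least two biological replicates in technical triplicate; luminescence normalized to untreated controls; EC50 computed.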

KOPN-8 [7] = assay: Induction of apoptosis in human KOPN8 cells assessed as decrease in viable cells at 10 uM after 24 hrs by Annexin V-FITC and propidium iodide staining based flow cytometry; format: functional, cell-based; summary of the method: as §1
B-ALL [8] = assay: Cytotoxicity against BCR-ABL p185-positive mouse B-ALL cells overexpressing human BCL-2 assessed as inhibition of cell viability after 24 hrs by AnnexinV-FITC/propidium iodide staining based flow cytometric analysis; format: functional
[9] = Stability in DMSO assessed as micheal adduct formation by measuring intact compound incubated for 16 hrs in presence of glutathione by NMR analysis; format: physicochemical
U2OS [10] = assay: Ratio of concentration required for induction of apoptosis in human U2OS cells to concentration required for induction of mito-phagy in human U2OS cells transfected with mKeima-Red-Mito-7; format: functional
[11] = Stability in DMSO assessed as micheal adduct formation by measuring intact compound incubated for 16 hrs in presence of NAC by NMR analysis; format: physicochemical
HMEC [12] = assay: Cytotoxicity against human HMEC cells assessed as cell viability at >100 uM by CellTiter-Glo assay; format: cell-based; summary of the method: as §3
KOPN-8 [13] = assay: Induction of cell death in human KOPN8 cells at 4 to 10 uM after 24 hrs; format: functional, cell-based
MDA-MB-231 = assay: Antiproliferative activity against human MDA-MB-231 cells assessed as reduction in cell viability at 0.1 to 250 uM after 48 hrs by propidium iodide staining based fluorescence assay; format: functional; summary of the method: as §2
MCF7 [14] = assay: Upregulation of Trx level in human MCF7 at 1 uM after 3 to 6 hrs by Western blot analysis; format: functional, cell-based
Summary of the method: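 MCF-7 cells were exposed to compound for 3 or 6 h. Lysates were made in Tris-HCl pH 7.5 RIPA-type buffer with protease/phosphatase inhibitors and quantified by BCA. 30 μg protein per lane was run on 4–12% Bis-Tris SDS-PAGE in MES and transferred to nitrocellulose. Blots were probed for thioredoxin with tubulin as reference, detected with IR-dye secondaries (1:15 000) and scanned on an infrared imager.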

MCF7 [15] = assay: Induction of cell death in human MCF7 cells at 10 uM after 24 hrs; format: functional, cell-based
MCF7 [16] = assay: Antiproliferative activity against human MCF7 cells assessed as reduction in cell viability at 0.1 to 250 uM by CellTiter-Glo assay; format: functional, cell-based; summary of the method: as §3
U2OS [17] = assay: Antiproliferative activity against human U2OS cells assessed as reduction in cell viability at 0.1 to 250 uM by CellTiter-Glo assay; format: functional, cell-based; summary of the method: as §3
B-ALL [18] = assay: Antiproliferative activity against mouse B-ALL cells harboring Bax/Bak double knockout mutant assessed as reduction in cell viability at 0.1 to 250 uM by CellTiter-Glo assay; format: functional, cell-based; summary of the method: as §3
HMEC [19] = assay: Cytotoxicity against human HMEC cells assessed as cell detachment; format: cell-based
MCF7 [20] = assay: Upregulation of Trx expression in human MCF7 at 1 uM after 24 hrs by Western blot analysis; format: functional, cell-based
Summary of the method: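 Western blot of KOPN-8 or MCF-7 lysates, 30 μg protein per lane on 4–12% Bis-Tris SDS-PAGE and transferred to nitrocellulose. Blots were probed with an oxidative stress defense antibody cocktail (catalase, SOD1, Trx, smooth muscle actin) and tubulin, and detected with IR-dye secondaries on a LI-COR Odyssey.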

K562 = assay: Antiproliferative activity against human K562 cells assessed as reduction in cell viability at 0.1 to 250 uM by CellTiter-Glo assay; format: functional, cell-based; summary of the method: as §3
HMEC [21] = assay: Cytotoxicity against human HMEC cells assessed as reduction in cell viability at 0.1 to 250 uM by CellTiter-Glo assay; format: cell-based; summary of the method: as §3
KOPN-8 [22] = assay: Antiproliferative activity against human KOPN8 cells assessed as reduction in cell viability at 0.1 to 250 uM by CellTiter-Glo assay; format: functional, cell-based; summary of the method: as §3

fraction unbound [5]: 0.16
Stability [9]: Stable
Stability [11]: Stable
Structure (SMILES): CC(=O)O[C@H]1/C2=C/[C@@H](C)C(=O)C[C@H]3[C@@H](/C=C(\C)C(=O)[C@H]2C[C@H]1C)C3(C)C
Activity (KOPN-8 [1]): 15%
Activity (KOPN-8 [2]): Active
Activity (HMEC [3]): Toxic
Activity (KOPN-8 [4]): Tde
inhibition (SUM149PT): Active
inhibition (U2OS [6]): Active
Activity (KOPN-8 [7]): Active
IC50 (B-ALL [8]): 7.52 µM
Ratio (U2OS [10]): 5
Activity (HMEC [12]): Non-Toxic

Structure (SMILES): CC1=C2CC(C)(C)/C=C/C(=O)/C(C)=C\C3=C[C@H](C)C[C@]3(O2)C1=O [JATROPHONE]
Activity (KOPN-8 [13]): Active
inhibition (MDA-MB-231): Active
Activity (MCF7 [14]): Active
Activity (MCF7 [15]): Active
inhibition (MCF7 [16]): Active
inhibition (U2OS [17]): Active
inhibition (B-ALL [18]): Active
Activity (HMEC [19]): Toxic
Activity (MCF7 [20]): inactive
inhibition (K562): Active
Activity (HMEC [21]): Toxic
inhibition (KOPN-8 [22]): Active
